From ChEMBL document CHEMBL4765399, “Design, synthesis, and biological evaluation of 5-((8-methoxy-2-methylquinolin-4-yl)amino)-1H-indole-2-carbohydrazide derivatives as novel Nur77 modulators” (Eur J Med Chem, 2020)
Calls of active or inactive are those of the source. The rule behind the calls is not given here.

Columns and labels:
QGY-7703 [1] = assay: Upregulation of Nur77 expression in human QGY-7703 cells incubated for 6 hrs by Western blot analysis; format: functional, cell-based; details: dose 0.5-2 µM
Procedure, shortened: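 HepG2, QGY-7703 and SMMC-7721 cells treated with the indicated concentrations for 6 h. HepG2 also given 2.0 µM over a time course. Lysis in RIPA with protease and phosphatase inhibitors; 40-80 µg protein by SDS-PAGE, nitrocellulose transfer. Membranes blocked with 5% milk, primary antibody overnight, HRP secondary, chemiluminescence. GAPDH as loading control.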

HepG2 [2] = assay: Upregulation of RARgamma expression in human HepG2 cells at 2 uM incubated for 2 to 12 hrs by Western blot analysis; format: functional, cell-based; details: time 2-12 hrs
Procedure, shortened: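 HepG2 cells given 2.0 µM for the indicated times. RXRα, RARγ and Nur77 detected by western blot: RIPA lysis with protease and phosphatase inhibitors, 40-80 µg protein by SDS-PAGE, nitrocellulose, 5% milk block, primary antibody overnight, HRP secondary, chemiluminescence read-out.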

HepG2 [3] = assay: Inhibition of colony formation in human HepG2 cells at 2 uM incubated for 24 hrs measured after cell culturing for 15 days in normal medium by crystal violet staining based assay; format: functional; details: time 16.0 day
Procedure, shortened: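 500 HepG2, QGY-7703 or SMMC-7721 cells per well allowed to attach 24 h, exposed to DMSO or 2.0 µM for 24 h, then grown 15 days in plain medium. Colonies fixed 30 min in 4% paraformaldehyde, stained 15 min with 0.1% crystal violet, photographed and counted.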

HepG2 [4] = assay: Induction of morphological changes in human HepG2 cells assessed as vesicles accumulation at 1 to 2 uM incubated for 6 to 12 hrs by phase contrast microscopic analysis; format: functional, cell-based; details: dose 1-2 µM, time 6-12 hrs
Procedure, shortened: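 HepG2 cells given graded concentrations; morphology monitored at set time points by phase-contrast optical microscopy.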

HepG2 [5] = assay: Induction of apoptosis in human HepG2 cells assessed as increase in cleaved PARP level at 0.5 to 2 uM incubated for 12 hrs by Western blot analysis; format: functional, cell-based; details: dose 0.5-2 µM
Procedure, shortened: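 HepG2 cells exposed 12 h to graded concentrations. RIPA lysates with protease/phosphatase inhibitors, 40–80 µg protein by SDS-PAGE onto nitrocellulose, probed for PARP cleavage, chemiluminescent detection.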

QGY-7703 [6] = assay: Induction of autophagy in human QGY-7703 cells assessed as increase in Beclin 1 expression measured after 12 hrs by Western blot analysis; format: functional, cell-based; details: dose 0.5-2 µM
Procedure, shortened: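 HepG2, QGY-7703 and SMMC-7721 treated with graded concentrations for 12 h. Lysed in RIPA with inhibitors; 40-80 µg protein separated by SDS-PAGE, blotted to nitrocellulose, blocked 1 h in 5% milk, primary antibodies overnight (LC3, Beclin1, Bip, CHOP, TRB3), HRP secondaries, chemiluminescence.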

HepG2 [7] = assay: Induction of autophagy in human HepG2 cells assessed as increase in GFP-LC3 puncta formation at 2 uM after 6 hrs by fluorescence microscopic method; format: functional, cell-based
Procedure, shortened: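 HepG2, or HepG2 and shNur77 HepG2, transfected with GFP-LC3, then given vehicle or 2.0 µM for 6 h; GFP-LC3 puncta visualised by fluorescence microscopy alongside phase-contrast images.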

HepG2 [8] = assay: Induction of endoplasmic reticulum stress in Nur77 […] human HepG2 cells assessed as TRB3 protein expression at 2 uM incubated for 12 hrs by Western blot analysis; format: functional, cell-based
Procedure, shortened: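 HepG2 and shNur77 HepG2 exposed to DMSO or 2.0 µM for 6 and 12 h; lysates immunoblotted for TRB3, Bip, CHOP and Nur77 (SDS-PAGE, nitrocellulose, overnight primary antibodies, HRP secondary, chemiluminescence).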

HepG2 [9] = assay: Induction of endoplasmic reticulum stress in human HepG2 cells assessed as increase in bip expression at 2 uM measured after 1 to 4 hrs by Western blot analysis; format: functional, cell-based; details: time 1-4 hrs
Procedure, shortened: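 HepG2 exposed to 2.0 µM over a time course; Nur77, Bip, p-EIF2a, TRB3 and LC3 levels followed by Western blot of RIPA lysates.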

HepG2 [10] = assay: Antitumor activity against human HepG2 cells xenografted in BALB/c mouse assessed as tumor weight at 10 mg/kg/day, ip administered for 15 days (reference value: 0.86 +/- 0.18 g); format: functional; details: dose 20 mg/kg/day; time 15 day; in the assay text read “20 mg/kg/day” for “10 mg/kg/day”
Procedure, shortened: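 Subcutaneous flank xenograft of 5×10^6 HepG2 cells in 4-week-old male Balb/c nude mice. At about 100 mm³, 15 mice were randomized into three groups: vehicle, 10 or 20 mg/kg i.p. daily for 15 days. Tumor size was measured every day, and tumors were excised and weighed at the end.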

HepG2 [11] = assay: Antitumor activity against human HepG2 cells xenografted in BALB/c mouse assessed as induction of ER stress by measuring increase in TRB3 level in tumor tissue at 10 to 20 mg/kg/day, ip administered for 15 days by immunohistochemical analysis; format: functional, organism-based; details: dose 10-20 mg/kg/day, time 15.0 day
Procedure, shortened: (§1)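 HepG2 cells (5×10^6) injected subcutaneously into flanks of 4-week-old male Balb/c nude mice. At about 100 mm³, 15 mice were randomized to vehicle, 10 or 20 mg/kg i.p. once daily for 15 days. Tumors were then excised for immunostaining of paraffin sections (5 μm) or for western blot.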

Mus musculus = assay: Upregulation of Nur77 expression in tumor tissue of BALB/c mouse xenografted with human HepG2 cells at 10 to 20 mg/kg/day, ip administered for 15 days by immunohistochemical analysis; format: functional, organism-based; details: dose 10-20 mg/kg/day, time 15.0 day
Procedure, shortened: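 Tumours taken from HepG2 xenograft mice after 15 days of daily i.p. dosing (10 or 20 mg/kg) or vehicle. Fixed in 4% paraformaldehyde, paraffin-embedded, cut into 5 µm sections. Immunostained with anti-Nur77 at 1:200.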

HepG2 [12] = assay: Induction of apoptosis in human HepG2 cells assessed as early apoptotic cells at 1 uM incubated for 12 hrs by Annexin V-FITC/PI staining based flow cytometry (reference value: 3.99%); format: functional
HepG2 [13] = assay: Induction of apoptosis in human HepG2 cells assessed as late apoptotic cells at 2 uM incubated for 12 hrs by Annexin V-FITC/PI staining based flow cytometry (reference value: 1.1 to 2.75%); format: functional
HepG2 [14] = assay: Induction of apoptosis in human HepG2 cells transfected with shRNA assessed as live cells at 2 uM incubated for 12 hrs by Annexin V-FITC/PI staining based flow cytometry (reference value: 92.6%); format: functional
HepG2 [15] = assay: Antitumor activity against human HepG2 cells xenografted in BALB/c mouse assessed as sparser and vacuolated cells in tumor tissue at 10 to 20 mg/kg/day, ip for 15 days by hematoxylin and eosin staining based microscopic analysis; format: functional, organism-based; details: dose 10-20 mg/kg/day, time 15.0 day
Procedure, shortened: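 H&E staining of 4% paraformaldehyde-fixed, paraffin-embedded 5 μm tumor slices from the HepG2 flank xenograft (male Balb/c nude mice, 10 or 20 mg/kg i.p. daily for 15 days, versus vehicle). Examined by light microscopy at 200, 400 and 1000×.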

HepG2 [16] = assay: Antitumor activity against human HepG2 cells xenografted in BALB/c mouse assessed as reduction in PCNA expression in tumor tissue at 10 to 20 mg/kg/day, ip for 15 days by western blot analysis; format: functional, organism-based; details: dose 10-20 mg/kg/day, time 15.0 day; procedure, shortened: as §1
HepG2 [17] = assay: Antitumor activity against human HepG2 cells xenografted in BALB/c mouse assessed as induction of ER stress by measuring increase in CHOP level in tumor tissue at 10 to 20 mg/kg/day, ip administered for 15 days by western blot analysis; format: functional, organism-based; details: dose 10-20 mg/kg/day, time 15.0 day; procedure, shortened: as §1

With `COc1cccc2c(Nc3ccc4[nH]c(C(=O)N/N=C/c5ccc(SC)cc5)cc4c3)cc(C)nc12` the Activity (QGY-7703 [1]) was “Dose-dependent effect”, the Activity (HepG2 [2]) was “inactive” and the inhibition (HepG2 [3]) was “Active”. The Activity (HepG2 [4]) was “Active”, the Activity (HepG2 [5]) was “Dose-dependent effect” and the Activity (QGY-7703 [6]) was “Dose-dependent effect”. The Activity (HepG2 [7]) was “Active”, the Activity (HepG2 [8]) was “inactive” and the Activity (HepG2 [9]) was “Active”. For the same compound, the Activity (HepG2 [10]) was 0.24 g, the Activity (HepG2 [11]) was “Active” and the Activity (Mus musculus) was “Active”. For the same compound, the Activity (HepG2 [12]) was 18.5%, the Activity (HepG2 [13]) was 55.6% and the Activity (HepG2 [14]) was 59.8%. For the same compound, the Activity (HepG2 [15]) was “Active”, the Activity (HepG2 [16]) was “Active” and the Activity (HepG2 [17]) was “Active”.
